# Rows were chosen to be rich in hits. Some 4.6% of all compounds tested hit in one or more screens of this group.
# NALP3 yeast inh = blocks the NALP3 inflammasome reconstituted in yeast. Yeast reconstituted NLRP3/ASC/caspase-1, beta-gal luminescence, 24 h. AID 2825. inhibition, % at 10 µM. 0.39% of 330,000 active;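 active = inhibition of 50% or more; inactive = inhibition below 50%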;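 note: plate controls were induced DMSO wells for no effect and uninduced yeast grown without galactose for full effect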
# NALP1 inh = inhibitors of NALP1 inflammasome in yeast. S. cerevisiae NALP1/ASC/caspase-1 growth, X-gal OD620, 72 h. inhibition, % at 10 µM. 0.61% of 280,000 active. AID 2071; in the data active = inhibition mostly above about 24%, no sharp cut-off; inactive = mostly below about 32%
# DSG3 Ab inh = human desmoglein-3 autoantibody binding inhibition | P32926 | DSG3-coupled beads, scFv-anti-DSG3-GFP binding, flow cytometry; hits give low values | binding (percent of control), % at 10 µM | 0.48% of 310,000 active;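 active = binding more than 3 SD below its plate's average and above zero; inconclusive = below that plate limit but binding exactly zero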;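 note: hits lower antibody fragment binding to DSG3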
# ALR inh = blocks human ALR sulfhydryl oxidase activity; 3.8% of 290,000 active; P55789; inhibition, % (no concentration beside the values); purified ALR, DTT oxidation, H2O2 HRP-luminol luminescence;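 active = mean replicate inhibition above about 79%, with every replicate also reaching it, limit read from the data; inconclusive = only one of the two criteria met; inactive = mean below limit and not every replicate reaching it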
# Target sequence (P55789 whole entry, looked up): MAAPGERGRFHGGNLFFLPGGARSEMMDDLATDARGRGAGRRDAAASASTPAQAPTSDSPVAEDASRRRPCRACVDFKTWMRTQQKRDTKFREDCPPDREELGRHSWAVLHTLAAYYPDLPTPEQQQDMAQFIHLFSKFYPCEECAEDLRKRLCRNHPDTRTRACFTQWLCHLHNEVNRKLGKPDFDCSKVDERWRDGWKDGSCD
# Arrestin-AP2 inh = inhibitors of human beta-arrestin and AP2 interaction. FITC-arrestin peptide / GST-AP2 beads, flow cytometry; AP2 beta2 appendage carries R879A mutation. inhibition, % at 10 µM. 0.31% of 340,000 active. AID 504490;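 active = inhibition above a set limit, near 3 SD of compounds lacking own fluorescence, cut at about 54% in these data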;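 note: plate controls were DMSO wells for no effect and 5 µM unlabelled arrestin peptide for full effect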
#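 System: GST-AP2 R879A glutathione beads; medium: PBS, Tween 20 0.05%, BSA 0.1%; reagent: fluorescein-tagged arrestin peptide at 50 nM final; schedule: pre-incubation 12 min, peptide binding 1 h, room temperature; detection: flow cytometry, FL1 (488/535 nm); read-out: inhibition as reduced fluorescein signal on beads, percent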
# PolyA inhibitor = inhibitors of polyadenylation in S. cerevisiae. 0.02% of 300,000 active. activity score, % at 12 µM. AID 1875. S. cerevisiae SKY197-pL101 polyadenylation reporter, beta-gal luminescence; efflux-impaired pdr1/pdr3 knockout yeast; score 100 = 6 SD above DMSO;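 active = lowest replicate activity score at least 50, where 100 means six control SD above control mean; inconclusive = lowest score under 50 but half or more replicates reach 50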;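 note: yeast exposed to compound for 9 h at 30 °C; higher score means more reporter readthrough which indicates perturbed polyadenylation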
# The depositor's hits bear a star; ? = inconclusive; / = no result shown.
SMILES,NALP3 yeast inh,NALP1 inh,DSG3 Ab inh,ALR inh,Arrestin-AP2 inh,PolyA inhibitor
Cc1cc(C)n(CCc2nc(-c3ccc(F)cc3)cs2)n1,-1,22,105,4,20,-4
COc1cc2ccc(=O)oc2cc1OCC(O)C(C)(C)O (stereo not given),6,-12,104,5,-1,-11
Cc1ccc(S(=O)(=O)CCC(=O)N(Cc2nnc(-c3ccc(Cl)cc3)o2)C2CC2)cc1,-7,/,91,-4,-31,/
COc1cc(OC)c2c(c1)OC(c1ccc(OC)c(OC)c1)C(O)C2=O (stereo not given),-9,31,109,/,-2,-15
Cc1ccc(CN2C3=NCCN3c3ccccc32)cc1,-7,-18,/,/,4,-9
COc1ccccc1NCCC(=O)OCC(=O)Nc1ccccc1Cl,1,/,95,/,-18,/
CCCc1cc(=O)oc2c(CN3CCN(C)CC3)c(O)ccc12,10,7,94,-11,-12,-1
COc1ccc2nc3cc(Cl)ccc3c(Nc3cc(CN4CCCC4)c(O)c(CN4CCCC4)c3)c2n1,30,-14,/,99*,/,10
CC1CC(C)CN(C(=O)C(C)N2CCN(S(=O)(=O)c3ccc(Br)s3)CC2)C1 (stereo not given),18,/,100,-8,-10,/
COc1ccccc1NC(=O)CSc1n[nH]c(-c2cccnc2)n1,4,35,104,14,-7,17
O=C(Cn1[nH]c(=O)c2ccccc2c1=O)NCCN1C(=O)S/C(=C\c2ccccc2)C1=O,6,/,/,-4,17,/
S=c1[nH]nc(C2CCCCC2)n1/N=C/c1ccccc1Br,33,-6,102,/,3,-45
Cc1c(Cl)cccc1Nc1n[nH]c(=S)s1,/,/,90,/,36,/
O=C(NCCCO)c1ccc2nc(-c3ccco3)c(-c3ccco3)nc2c1,/,12,36*,/,49,/
COc1ccc(/C=N\NC(=O)c2ccc(Cn3cc(Br)c([N+](=O)[O-])n3)o2)c(OC)c1C,12,1,65*,-18,11,13
COc1ccc(NC(=O)CSc2nnc3n2CCCCC3)cc1S(=O)(=O)N(C)C,/,/,99,/,/,/
C(=N\Nc1ccccn1)/c1ccc(N2CCOCC2)cc1,6,19,125,99*,2,2
CC(/C=C1\SC(=S)N(NS(=O)(=O)c2ccccc2)C1=O)=C\c1ccccc1,-1,11,90,98*,17,-21
O=C(/C=C/c1cn(CC(O)CN2CCCCC2)c2ccccc12)c1ccccc1 (stereo not given),/,-8,/,/,-1,-1
O=C(O)C1Nc2c(O)cc(Cl)c([N+](=O)[O-])c2C2C=CCC12 (stereo not given),0,-11,66*,64,20,2
Cc1cc(=O)n(C)c(=O)n1CCCCCN1CCCC1,17,-21,106,100*,-4,0
O=C(CN1CCN(c2ccc(Cl)cc2)CC1)Nc1ccc(F)cc1,21,2,/,11,8,22
COc1ccc(-c2nc(CS(=O)(=O)CC(=O)NC3CCCCCC3)c(C)o2)cc1,5,8,107,99*,1,16
O=C1NCCCC2c3cc(O)c4ccccc4c3OC12N1CCCCC1 (stereo not given),14,-22,/,-4,/,/
O=C(O)c1c(C(=O)O)c(-c2ccc(Cl)c(Cl)c2)n2c1CSC2,-2,3,102,97*,6,4
SMILES,NALP3 yeast inh,NALP1 inh,DSG3 Ab inh,ALR inh,Arrestin-AP2 inh,PolyA inhibitor
COc1cc(NC(=O)C(c2ccccc2)c2ccccc2)c(C(=O)O)cc1OC,15,6,104,92*,7,23
Cc1ccc(S(=O)(=O)N2CC(C)N(C(=O)N3CCOCC3)C2C)cc1 (stereo not given),19,-2,107,1,5,-7
O=C(/C=C/C(=O)NCc1cccs1)NCc1cccs1,13,/,72*,-1,5,4
Cc1cccc(/C=C/C(=O)c2cc(Br)ccc(=O)c2O)c1,12,20,97,98*,24,-7
COc1cccc(Cn2nnc(C(=O)Nc3cc(Cl)ccc3OC)c2N)c1,4,40*,111,/,3,26
CC(=O)Nc1ccc(S(=O)(=O)NNC(=O)COc2ccc(C(C)(C)C)cc2)cc1,16,4,101,97*,3,12
CNC(=S)Nc1cc2oc3ccccc3c2cc1OC,28,2,100,29,-1,4
CCOC(=O)c1c(C)[nH]c(/C(C)=N/O)c1C,8,16,94,30,5,13
c1ccc(CC2=NCCN2)cc1,-7,3,92,-11,2,3
CCCCn1c(SCc2nnc(-c3ccccc3)o2)nc2c1c(=O)n(C)c(=O)n2C,11,26,99,78*,28,-10
COc1cc(/C=N/NC(=O)c2nonc2C)ccc1O,-50,-18,93,/,-12,2
O=C1CSC(c2cccc(F)c2)N1c1ccccc1 (stereo not given),-3,1,92,98*,5,1
Nc1nc2c(nc(SCc3ccccc3Br)n2C2OC(CO)C(O)C2O)c(=O)[nH]1 (stereo not given),5,13,108,86*,-15,1
CCOc1cc(C(=O)Nc2ccc3c4c(cccc24)C(=O)N3CC)cc(OCC)c1OCC,13,4,99,-11,3,-19
COc1ccc(C(=O)C(O)C(c2ccc(C)cc2)N2CCOCC2)cc1OC (stereo not given),27,12,99,-10,-12,-13
O=C(N/N=C/c1coc2ccccc2c1=O)c1ccncc1,20,7,100,11,-3,15
CCn1c(NCc2ccco2)nc2ccccc21,-2,24*,105,51,-2,6
O=C(NCCCN1CCOCC1)c1ccc(CS(=O)(=O)Cc2ccccc2Cl)o1,1,29*,92,-4,1,12
CCOC(=O)CNC(=O)C1(NC(=O)CNC(=O)OCc2ccccc2)CCCC1,/,/,122,/,12,/
O=C(c1ccc2c(c1)N(Cc1ccccc1)CCS2)N1CCCCC1,6,19,108,99*,-5,-13
O=C(CSc1ccc2c(c1)OCCO2)NCc1ccco1,2,-2,102,98*,9,8
CC(=O)Nc1ccc(S(=O)(=O)NCCC(=O)NCc2ccco2)cc1,/,/,99,/,/,/
O=c1c2ccccc2nc(SCc2nc3ccccc3s2)n1Cc1ccco1,10,12,90,87*,-3,16
CCOC(=O)C1CCN(S(=O)(=O)c2cccc(-c3cn4cccnc4n3)c2)CC1,11,22,96,98*,6,6
Cc1ccc2nc(C)cc(N/N=C/c3cccnc3)c2c1,15,-6,99,99*,11,-15
CCOc1cc(/C=C(\C#N)C(=O)NCc2cccnc2)ccc1O,-24,-12,105,88*,1,-10

# Compound activity deposited in PubChem by several laboratories.
